CHRM5 agonist: CHRM5 agonism in calcium assay; P08912; AID 624037; activation, % at 3 µM; actives 0.19% (n = 360,000); CHO-K1 hM5 cells, Fluo-8 calcium fluorescence; 0% DMSO wells, 100% maximal acetylcholine response;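 active = activation above the run's mean over test compounds plus 3 SD, cut at about 23% in these data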;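 also: signal is peak over basal fluorescence ratio across the kinetic read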
Target sequence (P08912 whole entry, looked up): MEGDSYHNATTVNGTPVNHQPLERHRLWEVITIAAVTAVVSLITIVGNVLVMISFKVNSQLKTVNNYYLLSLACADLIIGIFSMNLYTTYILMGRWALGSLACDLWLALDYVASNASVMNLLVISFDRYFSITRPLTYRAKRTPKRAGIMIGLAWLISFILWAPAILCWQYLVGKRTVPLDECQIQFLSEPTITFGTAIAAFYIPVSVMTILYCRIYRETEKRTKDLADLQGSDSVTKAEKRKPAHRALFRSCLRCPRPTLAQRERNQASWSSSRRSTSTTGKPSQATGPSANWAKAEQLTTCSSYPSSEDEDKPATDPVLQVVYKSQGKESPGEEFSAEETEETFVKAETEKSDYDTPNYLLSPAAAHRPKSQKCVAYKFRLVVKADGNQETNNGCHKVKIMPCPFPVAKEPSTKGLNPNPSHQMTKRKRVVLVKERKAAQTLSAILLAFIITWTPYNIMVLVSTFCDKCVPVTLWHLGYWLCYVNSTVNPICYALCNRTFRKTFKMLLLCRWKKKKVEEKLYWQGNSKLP
CHRM5 antagonist: blocks acetylcholine activation of human M5 receptor. CHO-hM5 cells, Fluo-8 calcium fluorescence, ACh EC80. actives 0.59% (n = 360,000). AID 624040. inhibition, % at 3 µM. P08912;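 active = inhibition above a per-plate cutoff, the mean of that plate's test compounds plus 3 SD, cut at about 27% in these data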;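 also: 0% = acetylcholine EC80 with DMSO and 100% = DMSO without agonist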
M4 ag: CHRM4 agonism in calcium assay; activation, % at 3 µM; AID 624127; actives 0.14% (n = 360,000); CHO-K1 hM4/Gqi5, Fluo-8 calcium fluorescence; vehicle 0%, full acetylcholine response 100%; P08173;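 active = activation above the run mean over all test wells plus 3 SD, cut at about 32% in these data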;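 also: peak over basal fluorescence ratio per well then scaled between controls; 0% = DMSO wells and 100% = acetylcholine at EC100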
CHRM5 PAM: positive allosteric modulators of human muscarinic M5 receptor; CHO-K1 hM5, Fluo-8 calcium, ACh EC20 PAM; 0% = ACh EC20, 100% = ACh EC100; activation, % at 3 µM; actives 0.3% (n = 360,000); AID 624038;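 active = activation above the run cutoff, the mean activation of all test compounds plus 3 SD, cut at about 18% in these data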
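Measured by: Fluo-8 calcium fluorescence; material: human M5 receptor in CHO-K1 cells; schedule: Post-acetylcholine fluorescence recording 140 s; benchmarks: low control EC20 acetylcholine (0%), high control EC100 acetylcholine (100%); read-out: Max/basal fluorescence ratio as % of EC20–EC100 ACh window; compound: single dose, 3 µM nominal final test concentration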
CHRM4 PAM: potentiates acetylcholine response at human M4 receptor. activation, % at 3 µM. actives 0.4% (n = 360,000). P08173. AID 624126. CHO-K1 hM4/Gqi5, Fluo-8 calcium fluorescence, ACh EC20; 0% = ACh EC20, 100% = maximal ACh;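 active = activation above its plate's cutoff, the mean activation of sample wells plus 3 SD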
CHRM4 antagonist: CHRM4 antagonism in calcium assay; inhibition, % at 3 µM; CHO-hM4 cells, ACh EC80, Fluo-8 calcium fluorescence; P08173; actives 0.73% (n = 360,000); AID 624125;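 active = inhibition above its plate's cutoff, the mean inhibition of sample wells plus 3 SD, cut at about 27% in these data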;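 also: 0% = acetylcholine EC80 with DMSO and 100% = DMSO without agonist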
* hit, by the source's call. Hits are enriched below; roughly 1.8% of the tested compounds scored in any of these assays.

SMILES | CHRM5 agonist | CHRM5 antagonist | M4 ag | CHRM5 PAM | CHRM4 PAM | CHRM4 antagonist
COc1ccc(N2CCN(CC(=O)Nc3ccc(C)c(C)c3)CC2)cc1 | -3 | -1 | 0 | 5 | 1 | -13
O=P(NCc1ccccc1)(OCc1ccccc1)OCc1ccccc1 | 1 | 0 | 4 | -3 | -1 | -10
Cc1ccc(F)cc1C(=O)N1CCCC(c2cc(C(=O)Nc3ccccc3Cl)no2)C1 (configuration not stated) | 2 | 3 | 9 | -8 | -5 | -7
Cc1ccc(CNC(=O)[C@H]2O[C@@H](n3ccc(N)nc3=O)[C@H](O)[C@@H]2O)o1 | 1 | -14 | 2 | 10 | 20* | -17
Cc1cc(NC(=O)CN(C)CC(=O)Nc2ccc(Cl)c(C(F)(F)F)c2)no1 | 4 | 8 | 6 | -6 | 23* | -7
CC(=O)c1c(C)[nH]c(C(=O)OCc2ccccc2)c1C | 1 | 4 | 6 | -10 | -7 | -6
COc1ccccc1CNc1nc(NCc2ccccc2)nc2ccsc12 | 36* | 76* | 75* | -22 | -15 | 92*
COCCN(CC(=O)NC1CCCCC1)C(=O)/C=C/C(=O)c1ccc(OC)cc1O | 3 | 12 | 2 | 10 | -5 | 18
CC(=O)OCCCNc1cc(Sc2ccc(Cl)cc2)c2nonc2c1[N+](=O)[O-] | 0 | 0 | 1 | 12 | 22* | 17
COc1ccc(OCCCCn2c(CO)nc3ccccc32)cc1 | -2 | 8 | 5 | -7 | -2 | -5
Cc1ccc(CNC(=O)C(c2ccccc2)c2ccccc2)cc1 | -8 | 13 | -1 | -6 | -11 | -5
CC1(OC(=O)C2CCCC2)C(=O)C=C2C=C(c3ccsc3)N(C3CCCC3)C=C2C1=O (configuration not stated) | 39* | 1 | 1 | -8 | 6 | -7
CC(=O)Oc1cccc(N2C(=O)c3ccc(C(=O)Nc4c[nH]c(=O)[nH]c4=O)cc3C2=O)c1 | -4 | 10 | 1 | -4 | 2 | -4
CCC1(c2ccc(F)cc2)NC(=O)N(CC(=O)Nc2ccc(N3CCCCC3)cc2)C1=O (configuration not stated) | 27* | 5 | 21 | 6 | -3 | 2
CCN(CC)c1ccc(/C=C(\C#N)C(N)=O)cc1 | -4 | 0 | 2 | 1 | -3 | -5
NC(c1ccccc1)c1csc(Nc2ccc(C(=O)NCCCO)cn2)n1 (configuration not stated) | 0 | 6 | 1 | 4 | 3 | -13
O=C(Nc1cccc(Cl)c1)Nc1nnc(-c2ccncc2)s1 | 9 | 32* | 15 | -18 | -12 | 17
OCCC1CN(Cc2c(F)cccc2Cl)CCN1C1CCCC1 (configuration not stated) | -15 | 9 | 1 | 3 | -21 | 26*
Cc1cc(C)c(NC(=S)NC(NC(=O)c2ccccc2)C(Cl)(Cl)Cl)c(C)c1 (configuration not stated) | 5 | 27* | 7 | 16 | -1 | 7
O=C(O)c1cccc(N2C(=O)CSC2c2c(F)cccc2Cl)c1 (configuration not stated) | 1 | -1 | 0 | 6 | -1 | 6
CCOc1ccc(/C=C/C(=O)Nc2ccccc2C(F)(F)F)cc1 | -6 | -14 | 2 | 3 | 16 | -9
CCCc1c(-c2cccc(Br)c2)ncn1Cc1cccc(-c2ccccc2)c1 | 0 | 13 | 3 | -13 | -14 | 6
CC(=O)Nc1ccc(S(=O)(=O)CCC#N)cc1 | -5 | 10 | 1 | 40* | 7 | -7
COc1ccc(OC)c(CNC(=O)CCS(=O)(=O)c2ccc3c(c2)oc(=O)n3C)c1 | -2 | -3 | 1 | -2 | -1 | -8
Cn1c(=O)c([N+](=O)[O-])c(Cl)c2ccccc21 | 0 | 17 | -1 | -10 | -15 | 41*
O=C(O)CN1C(=O)CSc2ccccc21 | -1 | 7 | 1 | 1 | 7 | -2
Cc1cc(C)c2c(=O)n(CC(=O)Nc3ccc(Cl)cc3)sc2n1 | 17 | 10 | 61* | -11 | -38 | 31*
O=C(/C=C/Nc1ccc(F)c(Cl)c1)c1ccccc1 | -13 | -6 | 1 | -2 | -7 | -3

Screening results deposited in PubChem by The Scripps Research Institute Molecular Screening Center.
